According to ChEMBL document CHEMBL1138832, “N2-substituted O6-cyclohexylmethylguanine derivatives: potent inhibitors of cyclin-dependent kinases 1 and 2” (J Med Chem, 2004):

molecular target: Cyclin-dependent kinase 1/cyclin B (Homo sapiens) (UniProt P06493+P14635+Q8WWL7+O95067); assay: Inhibition of cyclin-dependent kinase 1/Cyclin B at 10 uM; type: protein-complex assay; conditions: Marthasterias glacialis
Summary of the method: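 Starfish (Marthasterias glacialis) oocyte CDK1/cyclin B1 kinase inhibition assay run by an earlier-published method. Solubility limited the highest concentration that could be tested to 10 µM.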

How did the inhibition turn out when `CCc1cccc(Nc2nc(OCC3CCCCC3)c3[nH]cnc3n2)c1` was run?
The inhibition was 32%.

molecular target: T1, Cyclin-dependent kinase 2/cyclin A (Homo sapiens) (UniProt P24941+P20248+P78396); assay: Inhibition of cyclin-dependent kinase 2/Cyclin A3 at 10 uM; type: protein-complex assay; conditions: not given
Summary of the method: (§1)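 Human CDK2/cyclin A kinase inhibition assay run by an earlier-published method. Solubility limited the highest concentration that could be tested to 10 µM.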

`CC(C)[C@H](CO)Nc1nc(OCC2CCCCC2)c2[nH]cnc2n1` was tested. Which inhibition did it give?
The inhibition was 20%.

molecular target: T1, Cyclin-dependent kinase 2/cyclin A (Homo sapiens); assay: (§2) Inhibition of Cyclin-dependent kinase 2-Cyclin A3 at 10 uM; type: protein-complex assay; conditions: not given; summary of the method: as §1

How did the inhibition turn out when `CC(C)[C@@H](CO)Nc1nc(OCC2CCCCC2)c2[nH]cnc2n1` was run?
The inhibition was 19%.

How did the inhibition turn out when `Fc1ccc(Nc2nc(OCC3CCCCC3)c3[nH]cnc3n2)cc1` was run?
Its inhibition is 27%.

`CC[C@@H](CO)Nc1nc(OCC2CCCCC2)c2[nH]cnc2n1` was tested. Which inhibition did it give?
The inhibition was 52%.

`Clc1nc(OCC2CCCCC2)c2[nH]cnc2n1` was tested. Which inhibition did it give?
Its inhibition is 5%.

`CC[C@H](CO)Nc1nc(OCC2CCCCC2)c2[nH]cnc2n1` was tested. Which inhibition did it give?
Its inhibition is 62%.

`Fc1cccc(Nc2nc(OCC3CCCCC3)c3[nH]cnc3n2)c1` was tested. Which inhibition did it give?
The inhibition was 62%.

`CN(C)c1nc(OCC2CCCCC2)c2[nH]cnc2n1` was tested. Which inhibition did it give?
Its inhibition is 31%.

How did the inhibition turn out when `Fc1nc(OCC2CCCCC2)c2[nH]cnc2n1` was run?
The inhibition was 4%.

With `CCc1cccc(Nc2nc(OCC3CCCCC3)c3[nH]cnc3n2)c1` as the compound, how does the inhibition read?
The inhibition was 37%.

With `Fc1ccc(Nc2nc(OCC3CCCCC3)c3[nH]cnc3n2)cc1Cl` as the compound, how does the inhibition read?
Its inhibition is 68%.

`CSc1ccc(Nc2nc(OCC3CCCCC3)c3[nH]cnc3n2)cc1` was tested. Which inhibition did it give?
The inhibition was 18%.

molecular target: T2, Cyclin-dependent kinase 2/cyclin A (Homo sapiens, UniProt P24941); assay: Inhibition of Cyclin-dependent kinase 2-Cyclin A3 at 100 uM; type: protein-complex assay; conditions: not given

With `COc1ccc(Oc2nc(OCC3CCCCC3)c3[nH]cnc3n2)cc1` as the compound, how does the IC50 read?
Its IC50 is 42000 nM.

molecular target: Cyclin-dependent kinase 1/cyclin B (Homo sapiens, UniProt P06493); assay: Inhibitory activity against cyclin-dependent kinase 1-cyclin B.; type: protein-complex assay; conditions: not given
Summary of the method: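 CDK1/cyclin B1 enzyme from starfish (Marthasterias glacialis) oocytes; kinase inhibition assayed by a method from earlier work.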

Which IC50 does the source give for `NS(=O)(=O)c1ccc(NNc2nc(OCC3CCCCC3)c3[nH]cnc3n2)cc1` here?
Its IC50 is 8900 nM.

For `CNc1nc(OCC2CCCCC2)c2[nH]cnc2n1`, which IC50 is on record?
Its IC50 is 5300 nM.

Which IC50 does the source give for `c1csc(CNc2nc(OCC3CCCCC3)c3[nH]cnc3n2)c1` here?
Its IC50 is 700 nM.

`N#CCc1ccc(Nc2nc(OCC3CCCCC3)c3[nH]cnc3n2)cc1` was tested. Which IC50 did it give?
Its IC50 is 300 nM.

Which IC50 does the source give for `C[S+]([O-])c1ccc(Nc2nc(OCC3CCCCC3)c3[nH]cnc3n2)cc1` (stereo unspecified) here?
The IC50 was 200 nM.

How did the IC50 turn out when `CSc1cccc(Nc2nc(OCC3CCCCC3)c3nc[nH]c3n2)c1` was run?
Its IC50 is 2400 nM.

`NC(=O)Cc1ccc(Nc2nc(OCC3CCCCC3)c3nc[nH]c3n2)cc1` was tested. Which IC50 did it give?
Its IC50 is 140 nM.

Which IC50 does the source give for `CNS(=O)(=O)c1ccc(Nc2nc(OCC3CCCCC3)c3nc[nH]c3n2)cc1` here?
Its IC50 is 9 nM.

For `O=C(O)c1ccc(Nc2nc(OCC3CCCCC3)c3nc[nH]c3n2)cc1`, which IC50 is on record?
Its IC50 is 1000 nM.

`CN(C)S(=O)(=O)c1ccc(Nc2nc(OCC3CCCCC3)c3nc[nH]c3n2)cc1` was tested. Which IC50 did it give?
Its IC50 is 77 nM.

`Clc1cc(Cl)cc(Nc2nc(OCC3CCCCC3)c3[nH]cnc3n2)c1` was tested. Which IC50 did it give?
Its IC50 is 13000 nM.

How did the IC50 turn out when `Brc1cccc(Nc2nc(OCC3CCCCC3)c3[nH]cnc3n2)c1` was run?
The IC50 was 5300 nM.

With `COc1ccc(Nc2nc(OCC3CCCCC3)c3[nH]cnc3n2)cc1` as the compound, how does the IC50 read?
The IC50 was 790 nM.

`CC(=O)c1ccc(Nc2nc(OCC3CCCCC3)c3[nH]cnc3n2)cc1` was tested. Which IC50 did it give?
Its IC50 is 500 nM.

With `COc1cc(Nc2nc(OCC3CCCCC3)c3[nH]cnc3n2)ccc1S(N)(=O)=O` as the compound, how does the IC50 read?
Its IC50 is 103 nM.

Which IC50 does the source give for `CNC(=O)c1ccc(Nc2nc(OCC3CCCCC3)c3nc[nH]c3n2)cc1` here?
Its IC50 is 400 nM.

`c1ccc(Nc2nc(OCC3CCCCC3)c3nc[nH]c3n2)cc1` was tested. Which IC50 did it give?
The IC50 was 1600 nM.

Which IC50 does the source give for `CN(C)C(=O)c1ccc(Nc2nc(OCC3CCCCC3)c3[nH]cnc3n2)cc1` here?
Its IC50 is 600 nM.

How did the IC50 turn out when `OCCNc1nc(OCC2CCCCC2)c2[nH]cnc2n1` was run?
Its IC50 is 3200 nM.

How did the IC50 turn out when `NS(=O)(=O)c1cccc(Nc2nc(OCC3CCCCC3)c3nc[nH]c3n2)c1` was run?
The IC50 was 240 nM.

`OCc1cccc(Nc2nc(OCC3CCCCC3)c3[nH]cnc3n2)c1` was tested. Which IC50 did it give?
The IC50 was 300 nM.

How did the IC50 turn out when `CC(C)Nc1nc(OCC2CCCCC2)c2[nH]cnc2n1` was run?
Its IC50 is 2000 nM.

With `NS(=O)(=O)c1ccc(CNc2nc(OCC3CCCCC3)c3[nH]cnc3n2)s1` as the compound, how does the IC50 read?
Its IC50 is 5700 nM.

`CCNc1nc(OCC2CCCCC2)c2[nH]cnc2n1` was tested. Which IC50 did it give?
The IC50 was 3300 nM.

For `CCc1cccc(Nc2nc(OCC3CCCCC3)c3[nH]cnc3n2)c1`, which IC50 is on record?
Its IC50 is 37000 nM.

With `COc1cccc(Nc2nc(OCC3CCCCC3)c3[nH]cnc3n2)c1` as the compound, how does the IC50 read?
Its IC50 is 2200 nM.

system: Cyclin-dependent kinase 1/cyclin B (starfish); assay: Inhibition of Cyclin-dependent kinase 1-cyclin B at 10 uM; conditions: Asteroidea

`CC(C)[C@@H](CO)Nc1nc(OCC2CCCCC2)c2[nH]cnc2n1` was tested. Which inhibition did it give?
Its inhibition is 1%.

How did the inhibition turn out when `Fc1ccc(Nc2nc(OCC3CCCCC3)c3[nH]cnc3n2)cc1` was run?
The inhibition was 20%.

For `CC[C@@H](CO)Nc1nc(OCC2CCCCC2)c2[nH]cnc2n1`, which inhibition is on record?
The inhibition was 29%.

For `Clc1nc(OCC2CCCCC2)c2[nH]cnc2n1`, which inhibition is on record?
The inhibition was 6%.

Which inhibition does the source give for `CC[C@H](CO)Nc1nc(OCC2CCCCC2)c2[nH]cnc2n1` here?
The inhibition was 43%.

`Fc1cccc(Nc2nc(OCC3CCCCC3)c3[nH]cnc3n2)c1` was tested. Which inhibition did it give?
Its inhibition is 69%.

`CC(C)[C@H](CO)Nc1nc(OCC2CCCCC2)c2[nH]cnc2n1` was tested. Which inhibition did it give?
Its inhibition is 2%.

`CN(C)c1nc(OCC2CCCCC2)c2[nH]cnc2n1` was tested. Which inhibition did it give?
Its inhibition is 27%.

Which inhibition does the source give for `Fc1nc(OCC2CCCCC2)c2[nH]cnc2n1` here?
The inhibition was 7%.

How did the inhibition turn out when `Fc1ccc(Nc2nc(OCC3CCCCC3)c3[nH]cnc3n2)cc1Cl` was run?
Its inhibition is 73%.

`CSc1ccc(Nc2nc(OCC3CCCCC3)c3[nH]cnc3n2)cc1` was tested. Which inhibition did it give?
Its inhibition is 10%.

molecular target: T2, Cyclin-dependent kinase 2/cyclin A; assay: Inhibition of cyclin-dependent kinase 2-cyclin A3 (CDK2); type: protein-complex assay; conditions: not given

Which IC50 does the source give for `NS(=O)(=O)c1ccc(NNc2nc(OCC3CCCCC3)c3[nH]cnc3n2)cc1` here?
Its IC50 is 4300 nM.

With `CNc1nc(OCC2CCCCC2)c2[nH]cnc2n1` as the compound, how does the IC50 read?
Its IC50 is 5000 nM.

Which IC50 does the source give for `c1csc(CNc2nc(OCC3CCCCC3)c3[nH]cnc3n2)c1` here?
The IC50 was 1700 nM.

For `NC(=O)Cc1ccc(Nc2nc(OCC3CCCCC3)c3nc[nH]c3n2)cc1`, which IC50 is on record?
The IC50 was 130 nM.

With `O=C(O)c1ccc(Nc2nc(OCC3CCCCC3)c3nc[nH]c3n2)cc1` as the compound, how does the IC50 read?
The IC50 was 800 nM.

How did the IC50 turn out when `Clc1cc(Cl)cc(Nc2nc(OCC3CCCCC3)c3[nH]cnc3n2)c1` was run?
Its IC50 is 12000 nM.

`CNC(=O)c1ccc(Nc2nc(OCC3CCCCC3)c3nc[nH]c3n2)cc1` was tested. Which IC50 did it give?
The IC50 was 200 nM.

`OCCNc1nc(OCC2CCCCC2)c2[nH]cnc2n1` was tested. Which IC50 did it give?
Its IC50 is 2800 nM.

Which IC50 does the source give for `CC(C)Nc1nc(OCC2CCCCC2)c2[nH]cnc2n1` here?
Its IC50 is 1200 nM.

`NS(=O)(=O)c1ccc(CNc2nc(OCC3CCCCC3)c3[nH]cnc3n2)s1` was tested. Which IC50 did it give?
The IC50 was 5000 nM.

For `CCNc1nc(OCC2CCCCC2)c2[nH]cnc2n1`, which IC50 is on record?
The IC50 was 2800 nM.

With `CCc1cccc(Nc2nc(OCC3CCCCC3)c3[nH]cnc3n2)c1` as the compound, how does the IC50 read?
The IC50 was 52000 nM.

molecular target: Cyclin-dependent kinase 1/cyclin B (starfish); assay: Inhibition of Cyclin-dependent kinase 1-cyclin B at 10 uM; conditions: not given

With `COC(=O)c1ccc(Nc2nc(OCC3CCCCC3)c3nc[nH]c3n2)cc1` as the compound, how does the IC50 read?
The IC50 was 66000 nM.

molecular target: T2, Cyclin-dependent kinase 2/cyclin A; assay: as §2; type: protein-complex assay; conditions: not given; summary of the method: as §1

`COC(=O)c1ccc(Nc2nc(OCC3CCCCC3)c3nc[nH]c3n2)cc1` was tested. Which IC50 did it give?
The IC50 was 25000 nM.

molecular target: Cyclin-dependent kinase 1/cyclin B (starfish); assay: Inhibition of Cyclin-dependent kinase 1-cyclin B at 100 uM; conditions: not given

For `COc1ccc(Oc2nc(OCC3CCCCC3)c3[nH]cnc3n2)cc1`, which IC50 is on record?
The IC50 was 10000 nM.
